Source: ChEMBL document CHEMBL4257483, “Design, synthesis and bioactivities of phenithionate analogues or derivatives for anti-schistosomiasis” (Medchemcomm, 2018)
In brackets after ≈: the same amount, converted by molar mass. Activity calls are given as the source filed them. No cut-off for these calls is given here.

Tests used:
Schistosoma japonicum [1] = experiment: Antischistosomal activity against Schistosoma japonicum infected in mouse at 50 mg/kg/day, po treated for 5 days measured after day 3 post last dose by ELISA; type: functional, organism-based
Summary of the method: (§1)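 Male mice (20–22 g) infected via abdominal skin with 120–140 S. japonicum cercariae. From day 35 post-infection, dosed orally once daily for 5 days. Venous blood then clotted and centrifuged 15 min at 3500 rpm. Serum tested by triple dot ELISA and scored by spot colour: brown +++, yellow ++, slight yellow +, colourless –. DMSO blank.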

Schistosoma japonicum [2] = experiment: Antischistosomal activity against Schistosoma japonicum infected in mouse at 25 mg/kg/day, po treated for 5 days measured after day 8 post last dose by ELISA; type: functional, organism-based; summary of the method: as §1
Schistosoma japonicum [3] = experiment: Antischistosomal activity against Schistosoma japonicum infected in mouse at 50 mg/kg/day, po treated for 5 days measured after day 2 post last dose by ELISA; type: functional, organism-based; summary of the method: as §1
Schistosoma japonicum [4] = experiment: Antischistosomal activity against Schistosoma japonicum infected in mouse at 25 mg/kg/day, po treated for 5 days measured after day 7 post last dose by ELISA; type: functional, organism-based; summary of the method: as §1
Schistosoma japonicum [5] = experiment: Antischistosomal activity against Schistosoma japonicum infected in mouse at 50 mg/kg/day, po treated for 5 days measured after day 5 post last dose by ELISA; type: functional, organism-based; summary of the method: as §1
Schistosoma japonicum [6] = experiment: Antischistosomal activity against Schistosoma japonicum infected in mouse at 25 mg/kg/day, po treated for 5 days measured after day 6 post last dose by ELISA; type: functional, organism-based; summary of the method: as §1
Schistosoma japonicum [7] = experiment: Antischistosomal activity against Schistosoma japonicum imago derived from infected mouse assessed as reduction in imago viability after 72 hrs; type: functional, organism-based
Summary of the method: (§2)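 Worms perfused with cold heparinised HBSS from mice infected percutaneously with S. japonicum cercariae: larvae at 15 days post-infection (260–280 cercariae), adults at 35 days (120–140 cercariae). Five male and female worms per well in 10% calf serum RPMI 1640 with penicillin, streptomycin and amphotericin B. Preincubated 4 h at 37 °C, 5% CO2, then compounds added and viability recorded over 72 h. IC50 taken at 50% survival. DMSO blank.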

[8] = Dissociation constant, pKa of the compound; type: physicochemical
Schistosoma japonicum [9] = experiment: Antischistosomal activity against Schistosoma japonicum infected in mouse at 25 mg/kg/day, po treated for 5 days measured after day 1 post last dose by ELISA; type: functional, organism-based; summary of the method: as §1
Schistosoma japonicum [10] = experiment: Antischistosomal activity against Schistosoma japonicum infected in mouse at 50 mg/kg/day, po treated for 5 days measured after day 6 post last dose by ELISA; type: functional, organism-based; summary of the method: as §1
Schistosoma japonicum [11] = experiment: Antischistosomal activity against Schistosoma japonicum infected in mouse at 25 mg/kg/day, po treated for 5 days measured after day 9 post last dose by ELISA; type: functional, organism-based; summary of the method: as §1
[12] = Lipid/water partition coefficient, log P of the compound; type: physicochemical
Schistosoma japonicum [13] = experiment: Antischistosomal activity against Schistosoma japonicum larva derived from infected mouse assessed as reduction in larva viability after 72 hrs; type: functional, organism-based; summary of the method: as §2
Schistosoma japonicum [14] = experiment: Antischistosomal activity against Schistosoma japonicum imago derived from infected mouse at 20 ug/ml after 72 hrs; type: functional, organism-based; summary of the method: as §2
Schistosoma japonicum [15] = experiment: Antischistosomal activity against Schistosoma japonicum infected in mouse at 25 mg/kg/day, po treated for 5 days measured after day 4 post last dose by ELISA; type: functional, organism-based; summary of the method: as §1
Schistosoma japonicum [16] = experiment: Antischistosomal activity against Schistosoma japonicum infected in mouse at 50 mg/kg/day, po treated for 5 days measured after day 7 post last dose by ELISA; type: functional, organism-based; summary of the method: as §1
Schistosoma japonicum [17] = experiment: Antischistosomal activity against Schistosoma japonicum infected in mouse at 25 mg/kg/day, po treated for 5 days measured after day 3 post last dose by ELISA; type: functional, organism-based; summary of the method: as §1
Schistosoma mansoni = experiment: Antischistosomal activity against Schistosoma mansoni imago derived from infected mouse at 20 ug/ml after 72 hrs; type: functional, organism-based
Schistosoma japonicum [18] = experiment: Antischistosomal activity against Schistosoma japonicum infected in mouse at 50 mg/kg/day, po treated for 5 days measured after day 8 post last dose by ELISA; type: functional, organism-based; summary of the method: as §1
Schistosoma japonicum [19] = experiment: Antischistosomal activity against Schistosoma japonicum infected in mouse at 25 mg/kg/day, po treated for 5 days measured after day 2 post last dose by ELISA; type: functional, organism-based; summary of the method: as §1
Schistosoma japonicum [20] = experiment: Antischistosomal activity against Schistosoma japonicum infected in mouse at 50 mg/kg/day, po treated for 5 days measured after day 1 post last dose by ELISA; type: functional, organism-based; summary of the method: as §1
Schistosoma haematobium = experiment: Antischistosomal activity against Schistosoma haematobium imago derived from infected mouse at 20 ug/ml after 72 hrs; type: functional, organism-based
Schistosoma japonicum [21] = experiment: Antischistosomal activity against Schistosoma japonicum infected in mouse at 25 mg/kg/day, po treated for 5 days measured after day 5 post last dose by ELISA; type: functional, organism-based; summary of the method: as §1
[22] = Acute toxicity in po dosed mouse infected with Schistosoma japonicum treated for 5 days; type: organism-based; details: in vivo
Schistosoma japonicum [23] = experiment: Antischistosomal activity against Schistosoma japonicum infected in mouse at 50 mg/kg/day, po treated for 5 days measured after day 9 post last dose by ELISA; type: functional, organism-based; summary of the method: as §1
Schistosoma japonicum [24] = experiment: Antischistosomal activity against Schistosoma japonicum infected in mouse at 50 mg/kg/day, po treated for 5 days measured after day 4 post last dose by ELISA; type: functional, organism-based; summary of the method: as §1

Oc1ccc(OC(=S)Nc2ccc(Nc3ccc(C(F)(F)F)cc3)cc2)cc1
Activity (Schistosoma japonicum [1]): Active
Activity (Schistosoma japonicum [2]): inactive
Activity (Schistosoma japonicum [3]): Active
Activity (Schistosoma japonicum [4]): inactive
Activity (Schistosoma japonicum [5]): inactive
Activity (Schistosoma japonicum [6]): inactive
IC50 (Schistosoma japonicum [7]): 6.68 µg/mL (≈ 16.5 µM)
pKa [8]: 9.23
Activity (Schistosoma japonicum [9]): Active
Activity (Schistosoma japonicum [10]): inactive
Activity (Schistosoma japonicum [11]): inactive
logP [12]: 6.04
IC50 (Schistosoma japonicum [13]): 5.43 µg/mL (≈ 13.4 µM)
Activity (Schistosoma japonicum [14]): Active
Activity (Schistosoma japonicum [15]): Active
Activity (Schistosoma japonicum [16]): inactive
Activity (Schistosoma japonicum [17]): Active
Activity (Schistosoma mansoni): inactive
Activity (Schistosoma japonicum [18]): inactive
Activity (Schistosoma japonicum [19]): Active
Activity (Schistosoma japonicum [20]): Active
Activity (Schistosoma haematobium): inactive
Activity (Schistosoma japonicum [21]): Active
LD50 at 120 h [22]: > 500 mg/kg
Activity (Schistosoma japonicum [23]): inactive
Activity (Schistosoma japonicum [24]): inactive
